Format in all cases: functional, cell-based
Test [1] relates to A549. Put plainly: Cytotoxicity against human A549 cells by MTT assay. In outline: (§1)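 In vitro MTT assay on human tumour cells: myeloid leukaemia K562 and HL-60, ovarian carcinoma Skov-3, epidermoid carcinoma A431, and lung adenocarcinoma A549. IC50 is the concentration that lowers optical density of treated cells by 50% relative to untreated cells. Values are means of three independent determinations.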
For orientation: Tetrazolium assays rely on reduction of a dye to a coloured formazan, in cell work by metabolically active cells.

Test [2] relates to HepG2. The test is described as follows: Cytotoxicity against human HepG2 cells by MTT assay.
In test [3] the test system is K562. Put plainly: Cytotoxicity against human K562 cells by MTT assay. In outline: as §1
Test [4] deals with HL-60. Put plainly: Cytotoxicity against human HL60 cells by MTT assay. In outline: as §1
Test [5] concerns SK-OV-3. The test is described as follows: Cytotoxicity against human SKOV3 cells by MTT assay. An outline of the steps: as §1
The test system of test [6] is A-431. Put plainly: Cytotoxicity against human A431 cells by MTT assay. In outline: as §1

Each structure is given as a SMILES string. Values after ≈ are worked out from the molar mass of the structure shown.

In general, IC50 refers to the point on the concentration scale where inhibition reaches its midpoint. High values mean a need for much substance, low ones inhibition by little substance.

Consider `O=C(c1ccc(Cl)cc1)c1nnn2c1OCC2`, for which the half-maximal inhibitory concentration (IC50) is 42 µg/mL (≈ 168 µM) in test [1]; above 200 µg/mL in test [2]; above 200 µg/mL in test [3]; 6.5 µg/mL (≈ 26 µM) in test [4]; 8.6 µg/mL (≈ 34.4 µM) in test [5]; 3.8 µg/mL (≈ 15.2 µM) in test [6].

As to `COc1ccc(C(=O)c2nnn3c2NCC3)cc1`, the half-inhibitory concentration (IC50) was above 200 µg/mL in test [1]; above 200 µg/mL in test [2]; 2.8 µg/mL (≈ 11.5 µM) in test [3]; above 200 µg/mL in test [4]; 159 µg/mL (≈ 651 µM) in test [5]; above 200 µg/mL in test [6].

As to `Cc1ccc(C(=O)c2nnn3c2NCCC3)cc1`, the IC50 in test [1] is above 200 µg/mL; in test [2], above 200 µg/mL; in test [3], 1.5 µg/mL (≈ 6.19 µM); in test [4] it was above 200 µg/mL; in test [5] it was 124 µg/mL (≈ 512 µM); in test [6], above 200 µg/mL.

In the case of `O=C(c1ccc(Cl)cc1)c1nnn2c1NCC2`, the concentration for half-maximal inhibition (IC50) was above 200 µg/mL in test [1]; above 200 µg/mL in test [2]; 16.1 µg/mL (≈ 64.7 µM) in test [3]; above 200 µg/mL in test [4]; above 200 µg/mL in test [5]; 57.6 µg/mL (≈ 232 µM) in test [6].

With `COc1ccc(C(=O)c2nnn3c2NCCC3)cc1`, the IC50 in test [1] was above 200 µg/mL; in test [2] it was above 200 µg/mL; in test [3] it was 3.4 µg/mL (≈ 13.2 µM); in test [4], above 200 µg/mL; in test [5], 190 µg/mL (≈ 736 µM); in test [6], 64.4 µg/mL (≈ 249 µM).

As for `O=C(c1ccccc1)c1nnn2c1NCC2`, the IC50 in test [1] is above 200 µg/mL; in test [2], above 200 µg/mL; in test [3], 92 µg/mL (≈ 429 µM); in test [4], above 200 µg/mL; in test [5], above 200 µg/mL; in test [6], above 200 µg/mL.

As for `COc1ccc(C(=O)c2nnn3c2OCC3)cc1`, the IC50 in test [1] is 58 µg/mL (≈ 237 µM); in test [2] it was above 200 µg/mL; in test [3] it was 1 µg/mL (≈ 4.08 µM); in test [4], 21.1 µg/mL (≈ 86 µM); in test [5], 9.6 µg/mL (≈ 39.1 µM); in test [6] it was 1.9 µg/mL (≈ 7.75 µM).

On to `Cc1ccc(C(=O)c2nnn3c2NCC3)cc1`, for which the 50% inhibitory concentration (IC50) in test [1] was above 200 µg/mL; in test [2], above 200 µg/mL; in test [3], 9.4 µg/mL (≈ 41.2 µM); in test [4], above 200 µg/mL; in test [5], above 200 µg/mL; in test [6] it was above 200 µg/mL.

With `O=C(c1ccccc1)c1nnn2c1NCCC2`, the IC50 in test [1] is above 200 µg/mL; in test [2] it was above 200 µg/mL; in test [3], 28.6 µg/mL (≈ 125 µM); in test [4] it was above 200 µg/mL; in test [5] it was above 200 µg/mL; in test [6], above 200 µg/mL.

In the case of `O=C(c1ccccc1)c1nnn2c1OCC2`, the IC50 in test [1] was 78 µg/mL (≈ 362 µM); in test [2], above 200 µg/mL; in test [3] it was above 200 µg/mL; in test [4], 17.2 µg/mL (≈ 79.9 µM); in test [5], 66.1 µg/mL (≈ 307 µM); in test [6], 10.8 µg/mL (≈ 50.2 µM).

In the case of `Cc1ccc(C(=O)c2nnn3c2OCC3)cc1`, the half-maximal inhibitory concentration (IC50) in test [1] worked out at 79 µg/mL (≈ 345 µM); in test [2], 198 µg/mL (≈ 864 µM); in test [3], 127 µg/mL (≈ 554 µM); in test [4], 13.7 µg/mL (≈ 59.8 µM); in test [5], 8.5 µg/mL (≈ 37.1 µM); in test [6] it was 12.7 µg/mL (≈ 55.4 µM).

For `CC(=O)c1nnn2c1NCC2`, the IC50 in test [1], in test [2], in test [3], in test [4], in test [5] and in test [6] was above 200 µg/mL in each case.

In the case of `O=C(c1ccc(Cl)cc1)c1nnn2c1NCCC2`, the IC50 is above 200 µg/mL in test [1]; above 200 µg/mL in test [2]; 3.2 µg/mL (≈ 12.2 µM) in test [3]; above 200 µg/mL in test [4]; above 200 µg/mL in test [5]; above 200 µg/mL in test [6].

Source of the values: ChEMBL document CHEMBL1221240, “An efficient one-pot synthesis of heterocycle-fused 1,2,3-triazole derivatives as anti-cancer agents” (Bioorg Med Chem Lett, 2010).
